Assay results as given in paper PMC11248911 (RSC Advances, 2024).
Read-outs that look alike come from different tables or passages of the source.

How the values were obtained:
[1] = system: MCF-7 human cancer cell line; test: In vitro antiproliferative activity, LDH release assay, MCF-7; type: cell-based; conditions: for IC50: Homo sapiens
Summary of the method: (§1)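 Cells were grown in RPMI-1640 with 10% heat-inactivated FBS and penicillin/streptomycin at 37 °C, 5% CO2. Seeded at 2 × 10^5 cells per well, grown 18 h, then treated with a concentration series for 48 h. LDH in supernatant and in 6% Triton X-100 lysate was read kinetically for 1 min at 340 nm, using pH 7.5 phosphate buffer with 4.6 mM pyruvate and β-NADH. Release was taken as % of total; IC50 by probit, thrice in triplicate.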

[2] = system: normal human skin fibroblast (BJ-1) cell line; test: In vitro antiproliferative activity, LDH release assay, BJ-1 normal cells; type: cell-based; conditions: 48 h, read-out: BJ-1 IC50
Summary of the method: as §1

aminopeptidase N (APN) = aminopeptidase N (APN) (Homo sapiens, UniProt P15144); test: In vitro APN inhibition assay; type: biochemical
Sequence of aminopeptidase N (APN) (P15144 whole entry): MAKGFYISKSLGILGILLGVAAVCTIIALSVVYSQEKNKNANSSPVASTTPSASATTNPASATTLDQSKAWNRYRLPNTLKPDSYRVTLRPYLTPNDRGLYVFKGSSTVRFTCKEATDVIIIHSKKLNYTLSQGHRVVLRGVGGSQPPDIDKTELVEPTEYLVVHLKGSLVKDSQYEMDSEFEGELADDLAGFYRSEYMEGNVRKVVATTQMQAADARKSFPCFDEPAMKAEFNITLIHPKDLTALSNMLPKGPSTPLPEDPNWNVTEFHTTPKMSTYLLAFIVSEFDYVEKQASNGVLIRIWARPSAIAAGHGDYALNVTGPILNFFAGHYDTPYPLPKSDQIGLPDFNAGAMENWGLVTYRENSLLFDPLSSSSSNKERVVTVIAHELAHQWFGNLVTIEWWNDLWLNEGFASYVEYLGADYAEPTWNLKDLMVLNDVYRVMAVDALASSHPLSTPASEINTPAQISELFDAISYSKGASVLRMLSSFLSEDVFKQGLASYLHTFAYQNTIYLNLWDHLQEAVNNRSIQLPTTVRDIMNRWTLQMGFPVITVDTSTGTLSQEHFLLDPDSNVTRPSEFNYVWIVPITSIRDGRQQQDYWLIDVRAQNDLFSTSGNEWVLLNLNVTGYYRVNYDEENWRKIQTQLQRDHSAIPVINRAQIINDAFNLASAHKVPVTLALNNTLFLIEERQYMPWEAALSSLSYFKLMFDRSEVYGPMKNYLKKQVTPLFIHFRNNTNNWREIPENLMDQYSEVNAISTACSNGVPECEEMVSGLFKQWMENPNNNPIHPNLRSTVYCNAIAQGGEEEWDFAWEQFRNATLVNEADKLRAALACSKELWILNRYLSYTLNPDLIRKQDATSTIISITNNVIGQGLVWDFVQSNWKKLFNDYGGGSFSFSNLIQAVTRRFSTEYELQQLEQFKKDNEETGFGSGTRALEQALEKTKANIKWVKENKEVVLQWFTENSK
Summary of the method: (§2)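 Enzyme activity kits were run per manufacturer's instructions. Experiments were done in triplicate (n = 3) and reported as mean ± SD. IC50s were derived by probit analysis.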

VEGFR2 = type: biochemical, human; conditions: biomarker for angiogenesis
MMP9 = test: In vitro MMP9 inhibition assay; type: biochemical, human; conditions: biomarker for invasion
Summary of the method: as §2

MCF-7 cells [3] = test: Wound healing; type: cell-based, human; conditions: control cells 97.03%
MCF-7 cells [4] = test: Cell cycle analysis by flow cytometry; type: cell-based, human; conditions: MCF-7, 48 h
MCF-7 cells [5] = test: Apoptosis assay, Annexin-V/FITC and PI flow cytometry; type: cell-based, human; conditions: MCF-7, 48 h
[6] = MCF7, 48 h, read-out: MCF-7 IC50
[7] = MCF7, read-out: MCF-7 Experimental activity (pIC50) (converted)

Row | Structure (SMILES) | IC50 [1, 6] [µM] | IC50 [1, 7] [µM] | other results
1 | CC1=NN(c2ccccc2Cl)C(c2ccccc2)C1 (stereo not shown) [Compound 3, 1-(2-Chlorophenyl)-4,5-dihydro-3-methyl-5-phenyl-1H-pyrazole] | 8.8 ± 0.5 | 8.8 | –
2 | CC1=NN(c2c(Cl)cc(Cl)cc2Cl)C(c2ccccc2)C1 (stereo not shown) [Compound 4, 1-(2,4,6-Trichlorophenyl)-4,5-dihydro-3-methyl-5-phenyl-1H-pyrazole] | 8.1 ± 0.5 | 8.1 | –
3 | CNC(=S)N1N=C(C)CC1c1ccccc1 (stereo not shown) [Compound 6, 4,5-Dihydro-N,3-dimethyl-5-phenylpyrazole-1-carbothioamide] | 6.4 ± 0.3 | 6.4 | IC50 [2]: 18.2 ± 1.5 µM
4 | CCNC(=S)N1N=C(C)CC1c1ccccc1 (stereo not shown) [Compound 7, N-Ethyl-4,5-dihydro-3-methyl-5-phenylpyrazole-1-carbothioamide] | 5.8 ± 0.2 | 5.8 | IC50 [2]: 18.7 ± 1.5 µM
5 | CC1=NN(C(=S)Nc2ccccc2)C(c2ccccc2)C1 (stereo not shown) [Compound 8, 4,5-Dihydro-3-methyl-N,5-diphenylpyrazole-1-carbothioamide] | 6.2 ± 0.2 | 6.2 | selectivity index (SI) ([1]; BJ-1 versus MCF-7): 4.7; IC50 [2]: 29.1 ± 2.3 µM; IC50 (aminopeptidase N (APN)): 15.8 µM; VEGFR2 inhibition pIC50 (VEGFR2): 6.7; MMP9 inhibition pIC50 (MMP9): 6.4; percentage closure of the wound gap (MCF-7 cells [3]): 57.77%; cell population in S phase (MCF-7 cells [4]; control 24.79%): 23.02%; cell population in G0/G1 phase (MCF-7 cells [4]; control 65.02%): 72.11%; late apoptosis (MCF-7 cells [5]; control 0.15%): 17.11%; early apoptosis (MCF-7 cells [5]; control 0.37%): 11.52%; total MCF-7 cell death (MCF-7 cells [5]; control 1.95%): 32.91%
6 | CC1=NN(C(=S)NCc2ccccc2)C(c2ccccc2)C1 (stereo not shown) [Compound 9, N-Benzyl-4,5-dihydro-3-methyl-5-phenylpyrazole-1-carbothioamide] | 7 ± 0.3 | 7 | –
7 | CC1=NN(c2nc(-c3ccccc3)cs2)C(c2ccccc2)C1 (stereo not shown) [Compound 10, 4,5-Dihydro-3-methyl-5-phenyl-1-(4-phenylthiazol-2-yl)-1H-pyrazole] | 7.6 ± 0.3 | 7.6 | –
8 | CC1=NN(c2nc(-c3ccc(F)cc3)cs2)C(c2ccccc2)C1 (stereo not shown) [Compound 11, 1-(4-(4-Fluorophenyl)thiazol-2-yl)-4,5-dihydro-3-methyl-5-phenyl-1H-pyrazole] | 6.9 ± 0.2 | 6.9 | –
9 | COc1ccc(-c2csc(N3N=C(C)CC3c3ccccc3)n2)cc1 (stereo not shown) [Compound 12, 4,5-Dihydro-1-(4-(4-methoxyphenyl)thiazol-2-yl)-3-methyl-5-phenyl-1H-pyrazole] | 7.1 ± 0.2 | 7.1 | –
10 | CC1=NN(c2nc(-c3ccc(Cl)cc3Cl)cs2)C(c2ccccc2)C1 (stereo not shown) [Compound 13, 1-(4-(2,4-Dichlorophenyl)thiazol-2-yl)-4,5-dihydro-3-methyl-5-phenyl-1H-pyrazole] | 6.7 ± 0.2 | 6.7 | –
11 | CC1=NN(C2=NC(=O)C(C)S2)C(c2ccccc2)C1 (stereo not shown) [Compound 15, 2-(4,5-Dihydro-3-methyl-5-phenylpyrazol-1-yl)-5-methylthiazol-4(5H)-one] | 8.6 ± 0.3 | 8.6 | –
12 | CC1=NN(C2=NC(=O)C(=Cc3ccc(F)cc3)S2)C(c2ccccc2)C1 (stereo not shown) [Compound 16, 5-(4-Fluorobenzylidene)-2-(4,5-dihydro-3-methyl-5-phenylpyrazol-1-yl)thiazol-4(5H)-one] | 6.6 ± 0.2 | 6.6 | –
13 | COc1ccc(C=C2SC(N3N=C(C)CC3c3ccccc3)=NC2=O)cc1 (stereo not shown) [Compound 17, 5-(4-Methoxybenzylidene)-2-(4,5-dihydro-3-methyl-5-phenylpyrazol-1-yl)thiazol-4(5H)-one] | 7 ± 0.3 | 7 | –
14 | CC1=NN(C2=NC(=O)C(=Cc3ccc(Cl)cc3Cl)S2)C(c2ccccc2)C1 (stereo not shown) [Compound 18, 5-(2,4-Dichlorobenzylidene)-2-(4,5-dihydro-3-methyl-5-phenylpyrazol-1-yl)thiazol-4(5H)-one] | 6.9 ± 0.2 | 6.9 | –
15 | COc1ccc(C=C2SC(N3N=C(C)CC3c3ccccc3)=NC2=O)cc1OC (stereo not shown) [Compound 19, 5-(3,4-Dimethoxybenzylidene)-2-(4,5-dihydro-3-methyl-5-phenylpyrazol-1-yl)thiazol-4(5H)-one] | 7.5 ± 0.2 | 7.5 | –
16 | COc1cccc2c1C(=O)c1c(O)c3c(c(O)c1C2=O)C[C@@](O)(C(=O)CO)C[C@@H]3O[C@H]1C[C@H](N)[C@H](O)[C@H](C)O1 [Doxorubicin, reference compound] | 4.9 ± 0.3 | – | IC50 [2]: 12.9 ± 1.3 µM
17 | O=c1c(O)c(-c2ccc(O)c(O)c2)oc2cc(O)cc(O)c12 [quercetin, reference compound] | – | – | MMP9 inhibition pIC50 (MMP9): 6.7
